High-throughput results (PubChem)
The list is not random: actives were taken first. Their share in the collection is about 2.6%.
Rin1 Abl inh = inhibitors of human Rin1-Abl protein interaction; P00519+Q13671; TR-FRET Rin1/Abl binding, biochemical; inhibition, % at 7.35 µM; 360,000 compounds, 0.4% hits; in the data active means inhibition above about 5%, passing the limit was not always enough
Myeloid diff MLP = compounds promoting myeloid differentiation | ER-HoxA9 myeloid progenitors, lysozyme-GFP differentiation, flow cytometry | calls only at 10 µM | 360,000 compounds, 1% hits | AID 624256;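 active means normalized GFP-positive differentiation at or above the plate's own cutoff, the solvent-only control mean plus 3 SD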;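 further: cells exposed to compound for four days before flow analysis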
Rce1 inh = yeast Ras-converting enzyme inhibition | yeast membranes, quenched prenylated peptide cleavage fluorescence | calls only | 290,000 compounds, 0.27% hits;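 active means fall in fluorescence gain of 50% or more versus controls, with final raw signal at or below 3038400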;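 further: plate controls were neutral control wells for no effect and wells lacking membranes for full effect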
Target sequence (Q03530 whole entry, looked up): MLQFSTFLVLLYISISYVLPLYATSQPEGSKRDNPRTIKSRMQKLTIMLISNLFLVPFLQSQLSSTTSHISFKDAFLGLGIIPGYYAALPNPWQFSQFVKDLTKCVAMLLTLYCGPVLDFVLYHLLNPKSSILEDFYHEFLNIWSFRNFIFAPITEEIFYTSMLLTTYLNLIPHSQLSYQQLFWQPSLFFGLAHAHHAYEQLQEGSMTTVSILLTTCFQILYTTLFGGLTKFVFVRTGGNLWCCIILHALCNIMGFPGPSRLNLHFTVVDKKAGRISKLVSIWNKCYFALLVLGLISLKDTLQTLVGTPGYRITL
T cell HTS = modulates CD8 T cell binding to vesicles; response (vesicle binding), % at 7 µM; 2C CD8+ T cell-vesicle binding, flow cytometry; stronger effect = lower value; AID 2052; 330,000 compounds, 0.068% hits;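 active means response, share of CD8 T cells binding vesicles, and their 90th percentile fluorescence all below set limits, cut at about 80% in these data, passing the limit was not always enough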;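 further: values below 100% mean blocked vesicle binding to the CD8+ T cells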
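Test system: purified 2C TCR transgenic mouse naive CD8+ T cells. Probe or stimulus: QL9-peptide-loaded Drosophila micro-vesicles bearing Ld, ICAM-1 and B7-1. Incubation: binding step 1.5 h, 37 °C, antibody labelling 20 min, ice. Measured by: flow cytometry of vesicle-bound cells.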
SKN-1 inh = C. elegans SKN-1 inhibition | C. elegans VP596 Pgst-4::GFP/RFP ratio, acrylamide-induced, 24 h | inhibition, % at 21.8 µM | 360,000 compounds, 0.49% hits;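 active means interference check ratio from 0.5 to 1.5 plus GFP to RFP signal ratio inhibition reaching or exceeding a fixed threshold, cut at about 30% in these data, passing the limit was not always enough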
GRK2 aptamer HTS = human GRK2 inhibition via aptamer displacement; bead flow cytometry, FAM-aptamer displacement from GRK2; inhibition of aptamer binding, % at 10 µM; 330,000 compounds, 0.59% hits; P25098;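 active means inhibition of aptamer binding above 40%, roughly 3 SD of noise, on plates passing a quality check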;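 further: median bead fluorescence of bound FAM aptamer so fluorescent compounds give negative values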
Active calls of the source: *; i = inactive; ? = inconclusive; · = not tested or not shown; + = active, no number.

SMILES	Rin1 Abl inh	Myeloid diff MLP	Rce1 inh	T cell HTS	SKN-1 inh	GRK2 aptamer HTS
O=C(Cn1c(=O)sc2ccccc21)NCc1ccccn1	2	+	i	267	7	2
O=C(O)CCC(=O)c1ccc(-c2ccccc2)cc1	-8	i	+	163	-4	2
COc1cc(CCC(=O)OCC(=O)Nc2ccc(F)cc2F)cc(OC)c1OC	1	i	i	207	40*	2
CC(C)(C)C(=O)C(C(c1ccccc1)N1CCOCC1)N1CCOCC1 (centres undefined)	1	i	·	·	30	·
O=C(ON=C1CCN(S(=O)(=O)c2ccccc2)CC1)c1ccc(F)cc1	1	i	i	343	6	0
COc1ccc(-c2cc(-c3ccccc3O)[nH]n2)cc1	3	i	i	293	26	0
CCOC(=O)C1(Cc2cccc(F)c2)CCN(CC2CC2)CC1	1	i	i	130	-2	12
COc1ccc(/C=N/NC(=O)c2ccccc2O)cc1Cn1cc([N+](=O)[O-])cn1	-1	i	i	332	-1	1
CCOC(=O)c1ccc2c(c1)C1C=CCC1C(C(=O)O)N2 (centres undefined)	·	·	·	200	·	88*
Cc1ccc(S(=O)(=O)Nc2c(O)ccc3ccccc23)cc1	0	i	i	33*	24	1
COC(=O)Cn1cc(/C=C/c2cc[n+](C)cc2)c2ccccc21	-37	+	i	940	-22	0
COc1ccc(-n2c(SCC(=O)Nc3ccc4c(c3)OCO4)nc3ccccc3c2=O)cc1	-2	+	i	158	15	0
Cc1ccc(S(=O)(=O)N2C[C@H]3[C@H]4C(=O)N(c5ccccc5)C(=O)[C@H]4C[C@H](OC(=O)NCC4CCCCC4)[C@@]3(O)C2)cc1	-5	i	·	·	-11	·
O=C(Cc1c(Cl)cccc1Cl)N1CCN(S(=O)(=O)c2cccs2)CC1	0	i	·	296	19	1
C[C@H](CO)N1C[C@H](C)[C@@H](CN(C)Cc2ccccc2)Oc2ccc(NC(=O)CCCCCC(=O)Nc3ccccc3N)cc2C1=O	5	i	·	420	-3	0
Fc1ccc(OCc2nc(-c3ccncc3)n[nH]2)cc1	4	i	i	215	-11	26
Cc1ccc2c(c1)CCCN2CC(=O)Nc1cc(S(=O)(=O)N2CCCC2)ccc1Cl	-1	+	·	324	5	0
C#CCN(C[C@@H]1[C@@H](OC(=O)NC2CCCC2)[C@@H](OC(=O)NC2CCCC2)CN(C(=O)OC(C)C)N1C(=O)OC(C)C)S(=O)(=O)c1ccc(C)cc1	0	i	·	·	-4	·
O=C(CN1CCCC1)Nc1sc2c(c1C(=O)Nc1ccc(Br)cc1)CCC2	0	i	i	258	38*	0
C/C(=N\Nc1cc(C)nc(-c2ccccc2O)n1)c1ccccc1	1	i	i	128	10	0
CCN(CC)CCNC(=O)c1[nH]c2ccc(OCc3ccccc3)cc2c1C	-1	i	+	633	14	0
CCN(CC)c1ccc(/C=N/NC(=O)c2cccc(S(=O)(=O)Nc3ccccc3OC)c2)c(O)c1	2	?	i	174	1	70*
CCn1c(C)c(C2=CCN(S(=O)(=O)c3ccccc3)CC2)c2ccccc21	0	i	i	288	54*	0
N#Cc1cncc(C#Cc2ccccc2)c1	-1	i	i	237	61*	0
Cc1cc2cc(C)c(NCCNC(=O)c3cccs3)nc2cc1C	1	i	i	407	0	0
SMILES	Rin1 Abl inh	Myeloid diff MLP	Rce1 inh	T cell HTS	SKN-1 inh	GRK2 aptamer HTS
O=c1c2cc3c(cc2[nH]c(=S)n1Cc1ccco1)OCO3	7	i	i	187	40*	0
Cc1ncc([N+](=O)[O-])n1CC(=O)Nc1ccc(F)cc1F	2	i	i	150	6	0
C=CCOn1c(=O)c(-c2ccc(OCC)cc2)[n+]([O-])c2ccccc21	3	i	i	288	21	4
COc1ccc(C(=O)/C=C/c2ccc(OC)cc2OC)c(O)c1	3	i	+	354	10	1
O=C1NC(c2cccc3ccccc23)Nc2ccccc21 (centres undefined)	-1	?	·	·	0	·
CCc1nnc(NS(=O)(=O)c2ccc(Nc3ccc([N+](=O)[O-])c4nonc34)cc2)s1	-4	i	i	242	51*	0
O=C(NC(=S)N1CCOCC1)c1cn(-c2ccccc2)nc1-c1ccccc1	1	i	·	408	25	0
Cc1cc(OCc2nc3ccccc3s2)ccc1N	-2	i	i	383	12	2
CN(Cc1ccc(Cl)c(Cl)c1)C(=O)C1CC(=O)N(c2ccc3c(c2)OCCO3)C1 (centres undefined)	-3	i	·	·	-1	·
NC(=O)c1nsc(C(=O)N(Cc2ccco2)C(C(=O)NCc2ccccc2)c2ccc(O)cc2)c1N (centres undefined)	1	i	i	335	-5	6
CC(C)(C)n1nnnc1C(c1ccccc1)N1CCN(CCN2CCOCC2)CC1 (centres undefined)	·	i	·	·	-8	·
CC(NC(=O)C1CCN(S(=O)(=O)c2cccc3cccnc23)CC1)c1ccccc1 (centres undefined)	-2	+	i	492	-10	1
Cc1nc2ncccn2c1-c1csc(NCc2ccco2)n1	2	+	i	230	5	2
O=C(C[n+]1cccc2ccccc21)c1ccc([N+](=O)[O-])cc1	-1	+	i	157	-5	3
CCN(CC)c1ccc(C2NC(=O)c3ccccc3N2)cc1 (centres undefined)	1	·	·	·	37*	·
Nc1c(C(=O)NC2CC2)sc2nc3c(c(-c4ccco4)c12)CC/C3=C/c1ccco1	13*	i	·	524	10	2
CCCN(C(=O)CCc1ccc(OC)cc1)c1c(N)n(Cc2ccccc2)c(=O)[nH]c1=O	0	i	·	349	0	0
O=C(NCc1ccccn1)C1CCN(C(=O)c2cc3sccc3n2Cc2ccc(F)cc2)CC1	2	+	i	546	-7	6
CCC(=O)c1cn(CC(=O)Nc2ccccc2F)c2ccccc12	2	i	i	172	17	3
CSC(=NCc1ccco1)NC#N	-5	i	i	650	-7	0
CCN(CC(=O)Nc1ccccc1C(F)(F)F)C(=O)C1CC(=O)N(Cc2ccccc2)C1 (centres undefined)	1	i	i	367	35*	0
CC1=CC2=NC(=O)CC(C)(C(=O)N(CC(=O)NC3CCCC3)Cc3ccccc3)N2C=C1 (centres undefined)	0	i	+	352	15	3
O=C(NCC1CCN(Cc2ccc(Cl)cc2)CC1)C1CCCN(c2ncnc3c2nc2n3CCCCC2)C1 (centres undefined)	3	i	i	316	-11	0
COc1ccc(-c2nc(C#N)c(NCCc3ccccc3)o2)cc1	7	i	i	476	-3	0
COc1cc(-c2nc3ccccn3c2/N=C/c2ccccc2)ccc1O	2	i	+	197	1	3
